Data published in ChEMBL document CHEMBL1136914, “Synthesis and structure-activity relationships of bengazole A analogs” (2009).
In brackets after ≈: the same amount, converted by molar mass. Activity calls are given as the source filed them. No cut-off for these calls is given here.

Assays:
Candida albicans [1] = experiment: Antifungal activity against fluconazole-resistant Candida albicans CDFR1 […]; type: functional
Candida albicans [2] = experiment: Antifungal activity against Candida albicans ATCC 14503 at 300 ug/disk by disk diffusion assay; type: functional; details: read-out: IZ
In short: (§1)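 Disk diffusion on agar; test material applied as μg per paper disk (doses up to 300 μg/disk); activity read as zone of growth inhibition in mm.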

Nakaseomyces glabratus [3] = experiment: Antifungal activity against fluconazole-resistant Candida glabrata at 300 ug/disk by disk diffusion assay; type: functional; details: read-out: IZ
In short: (§2)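 Agar disk diffusion against a panel of five Candida species, including fluconazole-resistant strains. Compound was applied per disk at doses up to 300 μg/disk. Activity was read as the diameter of the zone of growth inhibition, in mm.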

Candida albicans [4] = experiment: Antifungal activity against fluconazole-resistant Candida albicans CDFR1 at 300 ug/disk by disk diffusion assay; type: functional; details: read-out: IZ; in short: as §2
Pichia kudriavzevii [5] = experiment: Antifungal activity against Candida krusei at 300 ug/disk by disk diffusion assay; type: functional; details: read-out: IZ; in short: as §1
Candida albicans [6] = experiment: Antifungal activity against Candida albicans isolate 96-489 at 300 ug/disk by disk diffusion assay; type: functional; details: read-out: IZ; in short: as §2
Candida albicans [7] = experiment: Antifungal activity against Candida albicans isolate 96-489 up to 300 ug/disk by paper disk diffusion assay; type: functional, organism-based; in short: as §1
Pichia kudriavzevii [8] = experiment: Antifungal activity against Candida krusei up to 300 ug/disk by paper disk diffusion assay; type: functional, organism-based; in short: as §1
Nakaseomyces glabratus [9] = experiment: Antifungal activity against Candida glabrata up to 300 ug/disk by paper disk diffusion assay; type: functional, organism-based; in short: as §1
Candida albicans [10] = experiment: Antifungal activity against Candida albicans ATCC 14503 up to 300 ug/disk by paper disk diffusion assay; type: functional, organism-based; in short: as §1
Candida albicans [11] = experiment: Antifungal activity against Candida albicans isolate 96-489 at 5 ug/disk by disk diffusion assay; type: functional; details: read-out: IZ; in short: as §1
Candida albicans [12] = experiment: Antifungal activity against Candida albicans isolate 96-489 after 24 hrs by microbroth dilution method; type: functional; details: isolate 96-489, 24 h
In short: (§3)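 Microbroth dilution MIC in RPMI medium, incubated at 37 °C for 24 h; MIC reported in μg/mL.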

Pichia kudriavzevii [13] = experiment: Antifungal activity against Candida krusei at 5 ug/disk by disk diffusion assay; type: functional; details: read-out: IZ; in short: as §1
Candida albicans [14] = experiment: Antifungal activity against Candida albicans ATCC 14503 after 24 hrs by microbroth dilution method; type: functional; details: ATCC 14503, 24 h; in short: as §3
Candida albicans [15] = experiment: Antifungal activity against Candida albicans ATCC 14503 at 5 ug/disk by disk diffusion assay; type: functional; details: read-out: IZ; in short: as §1
Pichia kudriavzevii [16] = experiment: Antifungal activity against Candida krusei after 48 hrs by microbroth dilution method; type: functional
In short: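 Microbroth dilution MIC in RPMI medium at 37 °C, with incubation extended to 48 h; MIC given in μg/mL.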

Nakaseomyces glabratus [17] = experiment: Antifungal activity against fluconazole-resistant Candida glabrata at 5 ug/disk by disk diffusion assay; type: functional; details: read-out: IZ; in short: as §2
Candida albicans [18] = experiment: Antifungal activity against fluconazole-resistant Candida albicans CDFR1 at 5 ug/disk by disk diffusion assay; type: functional; details: read-out: IZ; in short: as §2
Candida albicans [19] = experiment: Antifungal activity against fluconazole-resistant Candida albicans CDFR1 at 10 ug/disk by disk diffusion assay; type: functional; details: read-out: IZ; in short: as §2
Pseudomonas aeruginosa = experiment: Antibacterial activity against Pseudomonas aeruginosa; type: functional, organism-based
Candida albicans [20] = experiment: Antifungal activity against Candida albicans ATCC 14503; type: functional
Staphylococcus aureus = experiment: Antibacterial activity against Staphylococcus aureus; type: functional, organism-based
Escherichia coli = experiment: Antibacterial activity against Escherichia coli; type: functional, organism-based
Nakaseomyces glabratus [21] = experiment: Antifungal activity against fluconazole-resistant Candida glabrata at 10 ug/disk by disk diffusion assay; type: functional; details: read-out: IZ; in short: as §2
Pichia kudriavzevii [22] = experiment: Antifungal activity against Candida krusei at 10 ug/disk by disk diffusion assay; type: functional; details: read-out: IZ; in short: as §1
Candida albicans [23] = experiment: Antifungal activity against Candida albicans isolate 96-489 at 10 ug/disk by disk diffusion assay; type: functional; details: read-out: IZ; in short: as §1
Candida albicans [24] = experiment: Antifungal activity against Candida albicans ATCC 14503 at 10 ug/disk by disk diffusion assay; type: functional; details: read-out: IZ; in short: as §2

SMILES	MIC (Candida albicans [1]) [µg/mL]	zone of inhibition at 300 µg/disc (Candida albicans [2]) [mm]	zone of inhibition at 300 µg/disc (Nakaseomyces glabratus [3]) [mm]	zone of inhibition at 300 µg/disc (Pichia kudriavzevii [5]) [mm]	zone of inhibition at 300 µg/disc (Candida albicans [6]) [mm]	Activity (Candida albicans [7])	Activity (Pichia kudriavzevii [8])	Activity (Nakaseomyces glabratus [9])	Activity (Candida albicans [10])	also measured
C[C@@H](O[Si](C)(C)C(C)(C)C)[C@@H]1OC(C)(C)O[C@@H]1C[C@@H](O)c1cocn1	> 32	8	0	0	0	–	–	–	–	zone of inhibition at 300 µg/disc (Candida albicans [4]): 0 mm
CCCCCCCCCCCCCC(=O)OC(c1cnc(SC)o1)C(C)(C)C (stereo not given)	> 32	0	0	0	0	–	–	–	–	zone of inhibition at 300 µg/disc (Candida albicans [4]): 0 mm
OC(c1ccccc1)c1cnco1 (stereo not given)	–	10	–	9	–	–	–	–	–	–
CCCCCCCCCCCCCC(=O)OC(c1ccco1)c1nc(C(CCC)O[Si](C)(C)C(C)(C)C)co1 (stereo not given)	–	–	–	–	–	inactive	inactive	inactive	inactive	–
COc1ccc(C(O)c2cnc(SC)o2)cc1 (stereo not given)	–	8	–	0	0	–	–	–	–	–
CCCC(O[Si](C)(C)C(C)(C)C)c1coc(C(O)c2cnco2)n1 (stereo not given)	–	–	–	–	–	inactive	inactive	inactive	inactive	–
CCCCCCCCCCCCCC(=O)OC(c1cnco1)c1nc(C(CCC)O[Si](C)(C)C(C)(C)C)co1 (stereo not given)	–	–	–	–	–	inactive	inactive	inactive	inactive	–
CCCCCCCCCCCCCC(=O)OC(c1ccccc1)c1cnc(SC)o1 (stereo not given)	> 32	0	0	0	0	–	–	–	–	zone of inhibition at 300 µg/disc (Candida albicans [4]): 0 mm
CCCCCCCCCCCCCC(=O)OC(c1cnco1)c1nc(C(O)CCC)co1 (stereo not given)	–	–	–	–	–	inactive	inactive	inactive	inactive	–
CSc1ncc(C(O)c2ccccc2)o1 (stereo not given)	–	10	–	9	–	–	–	–	–	–
CCCCCCCCCCCCCC(=O)OC(c1ccccc1)c1nc(C(CCC)O[Si](C)(C)C(C)(C)C)co1 (stereo not given)	–	–	–	–	–	inactive	inactive	inactive	inactive	–
C[C@@H]1[C@H](O)[C@@H](C)/C=C/C=C/C=C/C=C/C=C/C=C/C=C/[C@H](O[C@@H]2O[C@H](C)[C@@H](O)[C@H](N)[C@@H]2O)C[C@@H]2O[C@](O)(C[C@@H](O)C[C@@H](O)[C@H](O)CC[C@@H](O)C[C@@H](O)CC(=O)O[C@H]1C)C[C@H](O)[C@H]2C(=O)O [AMPHOTERICIN B]	> 32	–	–	–	–	–	–	–	–	zone of inhibition at 5 µg/disc (Candida albicans [11]): 12 mm; MIC (Candida albicans [12]): 0.5 µg/mL (≈ 0.541 µM); zone of inhibition at 5 µg/disc (Pichia kudriavzevii [13]): 15 mm; MIC (Candida albicans [14]): 0.5 µg/mL (≈ 0.541 µM); zone of inhibition at 5 µg/disc (Candida albicans [15]): 22 mm; MIC (Pichia kudriavzevii [16]): 0.25 µg/mL (≈ 0.271 µM); zone of inhibition at 5 µg/disc (Nakaseomyces glabratus [17]): 19 mm; zone of inhibition at 5 µg/disc (Candida albicans [18]): 23 mm
C[C@@H](O[Si](C)(C)C(C)(C)C)[C@@H]1OC(C)(C)O[C@@H]1C[C@H](O)c1cocn1	> 32	10	0	9	0	–	–	–	–	zone of inhibition at 300 µg/disc (Candida albicans [4]): 0 mm
CCCCCCCCCCCCCC(=O)OC(c1ccco1)c1nc(C(O)CCC)co1 (stereo not given)	–	–	–	–	–	inactive	inactive	inactive	inactive	–
CCCCCCCCCCCCCC(=O)OC(c1cnco1)C(C)(C)C (stereo not given)	> 32	0	0	0	0	–	–	–	–	zone of inhibition at 300 µg/disc (Candida albicans [4]): 0 mm
CCCC(O[Si](C)(C)C(C)(C)C)c1coc(C(O)c2ccccc2)n1 (stereo not given)	–	–	–	–	–	inactive	inactive	inactive	inactive	–
CCCCCCCCCCCCCC(=O)OC(c1ccccc1)c1cnco1 (stereo not given)	> 32	0	0	0	0	–	–	–	–	zone of inhibition at 300 µg/disc (Candida albicans [4]): 0 mm
O=Cc1cocn1	> 32	–	10	–	–	–	–	–	–	–
CCCCCCCCCCCCCC(=O)O[C@@H](c1cnco1)c1nc([C@@H](O)C[C@@H](O)[C@@H](O)[C@@H](C)O)co1 [BENGAZOLE A]	> 32	–	–	–	–	–	–	–	–	zone of inhibition at 10 µg/disc (Candida albicans [19]): 50 mm; Activity (Pseudomonas aeruginosa): inactive; MIC (Candida albicans [20]): 1 µg/mL (≈ 1.91 µM); Activity (Staphylococcus aureus): inactive; MIC (Candida albicans [12]): 1 µg/mL (≈ 1.91 µM); MIC (Candida albicans [14]): 1 µg/mL (≈ 1.91 µM); Activity (Escherichia coli): inactive; zone of inhibition at 10 µg/disc (Nakaseomyces glabratus [21]): 15 mm; zone of inhibition at 10 µg/disc (Pichia kudriavzevii [22]): 35 mm; zone of inhibition at 10 µg/disc (Candida albicans [23]): 15 mm; zone of inhibition at 10 µg/disc (Candida albicans [24]): 50 mm
CC(C)(C)C(O)c1cocn1 (stereo not given)	> 32	0	0	0	0	–	–	–	–	zone of inhibition at 300 µg/disc (Candida albicans [4]): 0 mm
OC(c1ccc2ccccc2c1)c1cnco1 (stereo not given)	–	10	–	7.5	–	–	–	–	–	MIC (Candida albicans [12]): 32 µg/mL (≈ 142 µM); MIC (Candida albicans [14]): > 64 µg/mL; MIC (Pichia kudriavzevii [16]): > 64 µg/mL
CCCC(O[Si](C)(C)C(C)(C)C)c1coc(C(O)c2ccco2)n1 (stereo not given)	–	–	–	–	–	inactive	inactive	inactive	inactive	–
CSc1ncc(C(O)C(C)(C)C)o1 (stereo not given)	–	–	–	0	–	–	–	–	–	–
CCCCCCCCCCCCCC(=O)OC(c1ccc2ccccc2c1)c1cnco1 (stereo not given)	–	–	–	–	–	–	–	–	–	MIC (Candida albicans [12]): > 64 µg/mL; MIC (Candida albicans [14]): > 64 µg/mL; MIC (Pichia kudriavzevii [16]): > 64 µg/mL
CSc1ncc(C(O)c2ccc(Br)cc2)o1 (stereo not given)	–	13	–	9	12	–	–	–	–	MIC (Candida albicans [12]): 8 µg/mL (≈ 26.7 µM); MIC (Candida albicans [14]): 4 µg/mL (≈ 13.3 µM); MIC (Pichia kudriavzevii [16]): 4 µg/mL (≈ 13.3 µM)
CCCCCCCCCCCCCC(=O)OC(c1ccc2ccccc2c1)c1cnc(SC)o1 (stereo not given)	–	–	–	–	–	–	–	–	–	MIC (Candida albicans [12]): > 64 µg/mL; MIC (Candida albicans [14]): > 64 µg/mL; MIC (Pichia kudriavzevii [16]): > 64 µg/mL
CCCCCCCCCCCCCC(=O)OC(c1ccc(Br)cc1)c1cnc(SC)o1 (stereo not given)	> 32	0	0	0	0	–	–	–	–	MIC (Candida albicans [12]): > 64 µg/mL; MIC (Candida albicans [14]): > 64 µg/mL; MIC (Pichia kudriavzevii [16]): > 64 µg/mL; zone of inhibition at 300 µg/disc (Candida albicans [4]): 0 mm
CCCCCCCCCCCCCC(=O)OC(c1ccccc1)c1nc(C(O)CCC)co1 (stereo not given)	–	–	–	–	–	inactive	inactive	inactive	inactive	–
